Data taken from ChEMBL document CHEMBL1154604, “Novel hybrids from lamellarin D and combretastatin A 4 as cytotoxic agents” (Eur J Med Chem, 2010).

What was measured:
Format in all cases: functional, cell-based
HCT-116 = experiment: Antiproliferative activity against human HCT116 cells after 48 hrs by MTT assay; settings: HCT-116, 48 h
How it was run: (§1)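 Exponentially growing cells seeded in 96-well plates, left 24 h, then exposed to compounds at given concentrations for 48 h. MTT at 2.5 mg ml^-1 added for 4 h; formazan dissolved in 10% SDS in 0.1 N HCl, absorbance at 570 nm. Viability compared with blank; IC50 (50% inhibition of viability) calculated by Bliss method.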

K562 = experiment: Antiproliferative activity against human K562 cells after 48 hrs by MTT assay; settings: K562, 48 h; how it was run: as §1
SGC-7901 = experiment: Antiproliferative activity against human SGC7901 cells after 48 hrs by MTT assay; settings: SGC-7901, 48 h; how it was run: as §1
SMMC-7721 = experiment: Antiproliferative activity against human SMMC7721 cells after 48 hrs by MTT assay; settings: SMMC-7721, 48 h; how it was run: as §1
A549 = experiment: Antiproliferative activity against human A549 cells after 48 hrs by MTT assay; settings: A549, 48 h; how it was run: as §1

Row | Compound | IC50 (HCT-116) [µM] | IC50 (K562) [µM] | IC50 (SGC-7901) [µM] | IC50 (SMMC-7721) [µM] | IC50 (A549) [µM]
1 | COc1cc2c(cc1OC(C)C)CCn1cc(-c3ccc(Cl)cc3)c(-c3cc(OC)c(OC)c(OC)c3)c1-2 | > 93.6 | > 93.6 | > 93.6 | > 93.6 | > 93.6
2 | COc1cc2c(cc1OC(C)C)CCn1cc(-c3ccc(Br)cc3)c(-c3cc(OC)c(OC)c(OC)c3)c1-2 | > 86.4 | > 86.4 | 15.4 | > 86.4 | > 86.4
3 | COc1cc2c(cc1OC)-c1c(-c3cc(OC)c(OC)c(OC)c3)c(-c3ccc(OC)c(OC(C)C)c3)cn1CC2 | > 89.3 | > 89.3 | > 89.3 | > 89.3 | > 89.3
4 | COc1ccc(-c2c(-c3cc(F)ccc3OC)cn3c2-c2cc(OC)c(OC)cc2CC3)cc1 | > 109 | > 109 | > 109 | > 109 | > 109
5 | COc1cc2c(cc1OC(C)C)CCn1cc(-c3ccc(O)c(O)c3)c(-c3cc(OC)c(OC)c(OC)c3)c1-2 | 1.4 | 4 | > 94.1 | > 94.1 | > 94.1
6 | COc1cc2c(cc1OC)-c1c(-c3cc(OC)c(OC)c(OC)c3)c(-c3ccc(Cl)cc3)cn1CC2 | > 98.8 | > 98.8 | > 98.8 | > 98.8 | > 98.8
7 | COc1ccc(-c2cn3c(c2-c2cc(OC)c(OC)c(OC)c2)-c2cc(OC)c(OC)cc2CC3)cc1O | 3.2 | 22 | > 96.4 | > 96.4 | > 96.4
8 | COc1ccc(-c2cn3c(c2-c2cc(OC)c(OC)c(OC)c2)-c2cc(OC)c(OC(C)C)cc2CC3)cc1O | > 91.5 | 19.6 | > 91.5 | > 91.5 | > 91.5
9 | COc1cc2c(cc1OC)-c1c(-c3cc(OC)c(OC)c(OC)c3)c(-c3ccc(Br)cc3)cn1CC2 | > 90.8 | 8.8 | 1.2 | 17.5 | > 90.8
10 | COc1ccc(-c2c(-c3cc(F)ccc3OC(C)C)cn3c2-c2cc(OC)c(OC)cc2CC3)cc1 | > 103 | > 103 | > 103 | > 103 | > 103
11 | COc1ccc(-c2cn3c(c2-c2cc(OC)c(OC)c(OC)c2)-c2cc(OC)c(OC(C)C)cc2CC3)cc1OC(C)C | > 85.1 | 83.3 | > 85.1 | > 85.1 | > 85.1
12 | COc1cc2c(cc1OC)-c1c(-c3cc(OC)c(OC)c(OC)c3)c(-c3cc(F)ccc3OC)cn1CC2 | > 96.2 | 37.1 | > 96.2 | > 96.2 | > 96.2

Continued, values first:

Row | IC50 (HCT-116) [µM] | IC50 (K562) [µM] | IC50 (SGC-7901) [µM] | IC50 (SMMC-7721) [µM] | IC50 (A549) [µM] | Compound
13 | 5.8 | 14.1 | > 99.4 | 43.9 | 99.4 | COc1cc2c(cc1OC)-c1c(-c3cc(OC)c(OC)c(OC)c3)c(-c3ccc(O)c(O)c3)cn1CC2
14 | 34.5 | 3.1 | > 117 | > 117 | > 117 | COc1ccc(-c2c(-c3ccc(O)cc3)cn3c2-c2cc(OC)c(OC)cc2CC3)cc1
15 | 13.8 | 5.3 | 22.7 | 15 | 23.3 | COc1cc2c(cc1OC)-c1c(-c3cc(OC)c(OC)c(OC)c3)c(-c3ccc(O)cc3)cn1CC2
16 | > 106 | > 106 | > 106 | > 106 | > 106 | COc1ccc(-c2c(-c3ccc(O)c(O)c3)cn3c2-c2cc(OC)c(OC)cc2CC3)cc1OC
17 | 0.7 | 2.7 | 11.4 | 10.9 | 6.7 | COc1cc(-c2c(-c3ccc(O)c(O)c3)cn3c2-c2cc(OC)c(OC(C)C)cc2CC3)ccc1OC(C)C
18 | > 109 | > 109 | > 109 | > 109 | > 109 | COc1ccc(-c2c(-c3ccc(OC)c(O)c3)cn3c2-c2cc(OC)c(OC)cc2CC3)cc1
19 | > 96.8 | > 96.8 | > 96.8 | 46.7 | > 96.8 | COc1cc2c(cc1OC(C)C)CCn1cc(-c3ccc(O)cc3)c(-c3cc(OC)c(OC)c(OC)c3)c1-2
20 | 21 | 59.8 | > 73.5 | > 73.5 | > 73.5 | COc1cc(-c2c(-c3cc(OC)c(OC(C)C)cc3OS(C)(=O)=O)cn3c2-c2cc(OC)c(OC(C)C)cc2CC3)ccc1OC(C)C
21 | > 83.9 | > 83.9 | > 83.9 | > 83.9 | > 83.9 | COc1ccc(-c2c(-c3cc(OC)c(OC)cc3OS(C)(=O)=O)cn3c2-c2cc(OC)c(OC)cc2CC3)cc1OC
22 | > 76.7 | > 76.7 | > 76.7 | > 76.7 | > 76.7 | COc1cc(OS(C)(=O)=O)c(-c2cn3c(c2-c2ccc(OC(C)C)c(OC)c2)-c2cc(OC)c(OC(C)C)cc2CC3)cc1OC
23 | > 91.6 | > 91.6 | > 91.6 | > 91.6 | > 91.6 | COc1cc(-c2c(-c3cc(F)ccc3OC)cn3c2-c2cc(OC)c(OC(C)C)cc2CC3)ccc1OC(C)C
24 |  |  | 3.34 |  |  | CC(=O)O[C@H]1C(=O)[C@@]2(C)[C@H]([C@H](OC(=O)c3ccccc3)[C@]3(O)C[C@H](OC(=O)[C@H](O)[C@@H](NC(=O)c4ccccc4)c4ccccc4)C(C)=C1C3(C)C)[C@]1(OC(C)=O)CO[C@@H]1C[C@@H]2O [PACLITAXEL]
